Assay results published in PMC12353801 (Nature Medicine, 2025).

Legend:
[1] = tested on: patients with IPF; assay: Phase 2a trial: change in forced vital capacity; assay type: in vivo, human
In short: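 This was a double-blind, 1:1:1:1 randomized trial of oral 30 mg QD, 30 mg BID or 60 mg QD against placebo QD for 12 weeks on standard of care. Spirometry to 2019 ATS/ERS criteria, on central SpiroSphere devices or on unchanged local equipment, was done at baseline and week 12. Analysis used ANCOVA (treatment fixed, baseline covariate) with multiple imputation for missing week-12 data, two-sided, intent-to-treat.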

[2] = tested on: patients with IPF; assay: Phase 2a trial: acute exacerbations of IPF and days hospitalized; assay type: in vivo, human; details: 60 mg QD
In short: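 Acute IPF exacerbations, and days in hospital after each, were recorded from week 0 through week 12 in IPF patients. Patients received oral dosing (30 mg QD, 30 mg BID or 60 mg QD) or placebo QD alongside standard of care. Adverse events were monitored throughout treatment and for 1 week after the last dose.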

[3] = tested on: healthy individuals; details: phase 0 and 1 trials; cited from earlier work
[4] = tested on: serum proteins; assay: Olink Explore 3072 proteomic profiling of patient serum; assay type: in vivo, human; details: for number of serum proteins significantly changing with treatment: Benjamini–Hochberg-adjusted P value <0.1
In short: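 Serum was sampled at baseline and weeks 2, 4, 8 and 12 and profiled on the Olink Explore 3072 panel as NPX. Dose effects were fitted per protein with a generalized linear mixed model: NPX ~ treatment + visit + treatment:visit + (1|patient). Baseline-to-week-12 change was tested by two-sided paired t-test. P values were BH-adjusted, with significance at adjusted P < 0.1.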

[5] = tested on: patients with IPF; assay: Phase 2a trial: treatment-emergent adverse events; assay type: in vivo, human; details: for percentage of patients who have at least one treatment-emergent adverse event / AEs considered to be treatment related / AEs leading to treatment discontinuation / Any AE / Liver function: ALT increase / Liver function: AST increase / Liver function: Liver injury / SAEs considered to be treatment related / SAEs resulting in death / SAEs, grade ≥3: 12 weeks; for AEs considered to be treatment related / AEs leading to treatment discontinuation / Any AE / Liver function: ALT increase / Liver function: AST increase / Liver function: Liver injury / SAEs considered to be treatment related / SAEs resulting in death / SAEs, grade ≥3: n = 18
[6] = Pharmacokinetics of rentosertib in blood plasma of patients with IPF; assay type: in vivo, human

SMILES: CC(C)n1cnc(-c2ccc(F)cc2)c1-c1ncc(C(=O)Nc2ccc(N3CCN(C)CC3)cc2)[nH]1 [rentosertib]
- Absolute change in FVC from baseline after 12 weeks, mean (95% CI) ([1]; 30 mg BID): +19.7 ml
- Absolute change in FVC from baseline after 12 weeks, mean (95% CI) ([1]; 30 mg QD): -27.0 mL
- Absolute change in FVC from baseline after 12 weeks, mean (95% CI) ([1]; 60 mg QD): +98.4 ml
- Change in FVC - No SOC: FVC change from baseline (95% CI) ([1]; 60 mg QD, 12 weeks, not concurrently taking SOC antifibrotic therapy): +187.8 mL
- Number of days hospitalized for acute IPF exacerbations, Mean (SD) [2]: 23.3 days
- patients who experienced acute exacerbation of IPF (AE-IPF) ([2]; three patients): 16.7%
- pharmacokinetic (PK) profile, overall [3]: favorable pharmacokinetic (PK) profile
- safety and tolerability, overall [3]: safe and well tolerated
- number of significantly altered proteins from baseline to week 12 ([4]; 30 mg BID): 39
- number of significantly altered proteins from baseline to week 12 ([4]; 30 mg QD): 0
- number of significantly altered proteins from baseline to week 12 ([4]; 60 mg QD): 115
- number of serum proteins significantly changing with treatment ([4]; week 2, linear regression): 20
- number of serum proteins significantly changing with treatment ([4]; week 4, linear regression): 82
- number of serum proteins significantly changing with treatment ([4]; week 12, linear regression): 192
- TEAE: alanine aminotransferase (ALT) increase ([5]; 30 mg BID, 1 patient): 5.6%
- treatment-related SAEs ([5]; 30 mg BID, 2/18): 11.1%
- TEAE: diarrhea ([5]; 30 mg BID, 3 patients): 16.7%
- treatment discontinued for AEs due to liver injury or dysfunction ([5]; 30 mg BID, 4/18): 22.2%
- TEAE: hepatic function abnormal ([5]; 30 mg BID, 4 patients): 22.2%
- TEAE: hypokalemia ([5]; 30 mg BID, 5 patients): 27.8%
- Treatment-related AEs ([5]; 30 mg BID, 11/18): 61.1%
- percentage of patients who have at least one treatment-emergent adverse event ([5]; 30 mg BID, n = 15/18): 83.3%
- AEs considered to be treatment related ([5]; 30 mg BID): 11 (61.1) no. (%)
- AEs leading to treatment discontinuation ([5]; 30 mg BID): 5 (27.8) no. (%)
- Any AE ([5]; 30 mg BID): 15 (83.3) no. (%)
- Liver function: ALT increase ([5]; 30 mg BID): 0 (0) no. (%)
- Liver function: AST increase ([5]; 30 mg BID): 0 (0) no. (%)
- Liver function: Liver injury ([5]; 30 mg BID): 2 (11.1) no. (%)
- SAEs considered to be treatment related ([5]; 30 mg BID): 2 (11.1) no. (%)
- SAEs resulting in death ([5]; 30 mg BID): 1 (5.6) no. (%)
- SAEs, grade ≥3 ([5]; 30 mg BID): 4 (22.2) no. (%)
- treatment discontinued for AEs due to liver injury or dysfunction ([5]; 30 mg QD, 0/18): 0%
- safety and tolerability, overall ([5]; 30 mg QD, 30 mg BID and 60 mg QD over 12 weeks): safe and well tolerated
- treatment-related SAEs ([5]; 30 mg QD, 1/18): 5.6%
- TEAE: alanine aminotransferase (ALT) increase ([5]; 30 mg QD, 1 patient): 5.6%
- TEAE: diarrhea ([5]; 30 mg QD, 2 patients): 11.1%
- TEAE: hepatic function abnormal ([5]; 30 mg QD, 2 patients): 11.1%
- TEAE: hypokalemia ([5]; 30 mg QD, 3 patients): 16.7%
- Treatment-related AEs ([5]; 30 mg QD, 9/18): 50.0%
- percentage of patients who have at least one treatment-emergent adverse event ([5]; 30 mg QD, n = 13/18): 72.2%
- AEs considered to be treatment related ([5]; 30 mg QD): 9 (50.0) no. (%)
- AEs leading to treatment discontinuation ([5]; 30 mg QD): 1 (5.6) no. (%)
- Any AE ([5]; 30 mg QD): 13 (72.2) no. (%)
- Liver function: ALT increase ([5]; 30 mg QD): 0 (0) no. (%)
- Liver function: AST increase ([5]; 30 mg QD): 0 (0) no. (%)
- Liver function: Liver injury ([5]; 30 mg QD): 0 (0) no. (%)
- SAEs considered to be treatment related ([5]; 30 mg QD): 1 (5.6) no. (%)
- SAEs resulting in death ([5]; 30 mg QD): 0 (0) no. (%)
- SAEs, grade ≥3 ([5]; 30 mg QD): 2 (11.1) no. (%)
- TEAE: alanine aminotransferase (ALT) increase ([5]; 60 mg QD): 33.3%
- treatment-related SAEs ([5]; 60 mg QD, 2/18): 11.1%
- treatment discontinued for AEs due to liver injury or dysfunction ([5]; 60 mg QD, 3/18): 17%
- TEAE: diarrhea ([5]; 60 mg QD, 5 patients): 27.8%
- percentage of patients who have at least one treatment-emergent adverse event ([5]; 60 mg QD, n = 15/18): 83.3%
- AEs considered to be treatment related ([5]; 60 mg QD): 14 (77.8) no. (%)
- AEs leading to treatment discontinuation ([5]; 60 mg QD): 4 (22.2) no. (%)
- Any AE ([5]; 60 mg QD): 15 (83.3) no. (%)
- Liver function: ALT increase ([5]; 60 mg QD): 1 (5.6) no. (%)
- Liver function: AST increase ([5]; 60 mg QD): 1 (5.6) no. (%)
- Liver function: Liver injury ([5]; 60 mg QD): 1 (5.6) no. (%)
- SAEs considered to be treatment related ([5]; 60 mg QD): 2 (11.1) no. (%)
- SAEs resulting in death ([5]; 60 mg QD): 0 (0) no. (%)
- SAEs, grade ≥3 ([5]; 60 mg QD): 7 (38.9) no. (%)
- Treatment-related AEs ([5]; 60 mg QD, 14/18): 77.8%
- AUC0–t, arithmetic mean ([6]; 30 mg BID, week 0 (first dose)): 315 h/ng/mL
- AUC0–t, arithmetic mean ([6]; 30 mg BID, week 12 (EOT)): 1,390 h ng^−1 ml^−1
- time of peak plasma concentration after administration ([6]; 30 mg QD, 30 mg BID, 60 mg QD, single and multiple doses): 1 h
- AUC0–t, arithmetic mean ([6]; 30 mg QD, week 0 (first dose)): 553 h/ng/mL
- AUC0–t, arithmetic mean ([6]; 30 mg QD, week 12 (EOT)): 788 h/ng/mL
- AUC0–t, arithmetic mean ([6]; 60 mg QD, week 0 (first dose)): 1,630 h ng^−1 ml^−1
- AUC0–t, arithmetic mean ([6]; 60 mg QD, week 12 (EOT)): 3,450 h ng^−1 ml^−1
- drug accumulation ([6]; by week 12): no obvious drug accumulation
- steady state achieved ([6]; multiple doses): 2 week
